ChEMBL document CHEMBL2203112, “Synthesis, evaluation of anti-HIV-1 and anti-HCV activity of novel 2',3'-dideoxy-2',2'-difluoro-4'-azanucleosides” (Bioorg Med Chem, 2012)
Active and inactive are the calls of the source. The rule behind the calls is not given here.

How the values were obtained:
Vero = test: Cytotoxicity against african green monkey Vero cells; type: cell-based; details: Chlorocebus sabaeus
How it was run: (§1)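 Cytotoxicity measured in lymphocytic CEM cells and in Vero (African green monkey kidney) cells; expressed as IC50 (μM).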

CCRF-CEM = test: Cytotoxicity against human CEM cells; type: cell-based; how it was run: as §1
PBMC = test: Cytotoxicity against human PBMC; type: cell-based
How it was run: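 Cytotoxicity measured in uninfected, phytohemagglutinin-stimulated human PBM cells; expressed as IC50 (μM).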

[1] = system: Human immunodeficiency virus 1; test: Antiviral activity against HIV1 LAI infected in human PBMC assessed as inhibition of viral replication; type: functional, organism-based; details: Human immunodeficiency virus 1, LAI
Hepatitis C virus = test: Antiviral activity against HCV assessed as inhibition of viral replication at 10 uM; type: functional, organism-based; details: Hepacivirus hominis
How it was run: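 HCV replicon assay with a single test concentration of 10 μM; 2′-C-Me-cytidine served as positive control.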

Structure (SMILES)	EC50 [1] [µM]	EC90 [1] [µM]	IC50 (Vero) [µM]	IC50 (CCRF-CEM) [µM]	IC50 (PBMC) [µM]	inhibition (Hepatitis C virus)
CC(C)(C)OC(=O)N1C(n2cnc3c(Cl)ncnc32)C(F)(F)C[C@H]1CO (single isomer, unassigned; 26) [listing 1 of 2 here]	> 100	> 100	> 100	57.1	> 100	
CC(C)(C)OC(=O)N1C(n2cnc3c(Cl)ncnc32)C(F)(F)C[C@H]1CO (single isomer, unassigned; 26) [listing 2 of 2 here]						inactive
CC(C)(C)OC(=O)N1C(n2cnc3c(Cl)ncnc32)C(F)(F)C[C@H]1CO (single isomer, unassigned; 27) [listing 1 of 2 here]	64.5	> 100	> 100	38.1	58.1	
CC(C)(C)OC(=O)N1C(n2cnc3c(Cl)ncnc32)C(F)(F)C[C@H]1CO (single isomer, unassigned; 27) [listing 2 of 2 here]						inactive
CC(C)(C)OC(=O)N1C(n2cnc3ncnc(Cl)c32)C(F)(F)C[C@H]1CO (single isomer, unassigned; 28) [listing 2 of 2 here]						inactive
CC(C)(C)OC(=O)N1C(n2cnc3ncnc(Cl)c32)C(F)(F)C[C@H]1CO (single isomer, unassigned; 29) [listing 2 of 2 here]						inactive
CC(C)(C)OC(=O)N1C(n2cnc3c(N)ncnc32)C(F)(F)C[C@H]1CO (single isomer, unassigned; 30) [listing 2 of 2 here]						inactive
CC(C)(C)OC(=O)N1C(n2cnc3c(N)ncnc32)C(F)(F)C[C@H]1CO (single isomer, unassigned; 31) [listing 2 of 2 here]						inactive
CC(C)(C)OC(=O)N1C(n2cnc3ncnc(N)c32)C(F)(F)C[C@H]1CO (single isomer, unassigned; 32) [listing 2 of 2 here]						inactive
CC(C)(C)OC(=O)N1C(n2cnc3ncnc(N)c32)C(F)(F)C[C@H]1CO (single isomer, unassigned; 33) [listing 2 of 2 here]						inactive
Cc1cn([C@H]2C[C@H](N=[N+]=[N-])[C@@H](CO)O2)c(=O)[nH]c1=O [ZIDOVUDINE]		0.0027			> 100	inactive

Now from value to compound, other results behind:

EC50 [1] [µM]	EC90 [1] [µM]	Structure (SMILES)	IC50 (Vero) [µM]	IC50 (CCRF-CEM) [µM]	IC50 (PBMC) [µM]	inhibition (Hepatitis C virus)
36.9	75.6	CC(C)(C)OC(=O)N1[C@H](CO)CC(F)(F)[C@H]1n1cc(F)c(=O)[nH]c1=O	> 100	> 100	30.5	inactive
44.5	90.8	CC(C)(C)OC(=O)N1[C@H](CO)CC(F)(F)[C@@H]1n1cc(F)c(=O)[nH]c1=O	> 100	> 100	28.2	inactive
> 100	> 100	CC(C)(C)OC(=O)N1[C@H](CO)CC(F)(F)[C@@H]1n1ccc(=O)[nH]c1=O	44.4	> 100	81.4	inactive
> 100	> 100	CC(C)(C)OC(=O)N1[C@H](CO)CC(F)(F)[C@H]1n1ccc(=O)[nH]c1=O	> 100	> 100	> 100	inactive
> 100	> 100	CC(C)(C)OC(=O)N1C(n2cnc3ncnc(Cl)c32)C(F)(F)C[C@H]1CO (single isomer, unassigned; 28) [listing 1 of 2 here]	> 100	> 100	> 100	
92.3	> 100	CC(C)(C)OC(=O)N1C(n2cnc3ncnc(Cl)c32)C(F)(F)C[C@H]1CO (single isomer, unassigned; 29) [listing 1 of 2 here]	> 100	55.4	59.5	
> 100	> 100	CC(C)(C)OC(=O)N1C(n2cnc3c(N)ncnc32)C(F)(F)C[C@H]1CO (single isomer, unassigned; 30) [listing 1 of 2 here]	> 100	> 100	> 100	
> 100	> 100	CC(C)(C)OC(=O)N1C(n2cnc3c(N)ncnc32)C(F)(F)C[C@H]1CO (single isomer, unassigned; 31) [listing 1 of 2 here]	> 100	> 100	> 100	
> 100	> 100	CC(C)(C)OC(=O)N1C(n2cnc3ncnc(N)c32)C(F)(F)C[C@H]1CO (single isomer, unassigned; 32) [listing 1 of 2 here]	> 100	> 100	> 100	
> 100	> 100	CC(C)(C)OC(=O)N1C(n2cnc3ncnc(N)c32)C(F)(F)C[C@H]1CO (single isomer, unassigned; 33) [listing 1 of 2 here]	> 100	> 100	> 100	
